Results gathered from unrelated publications.
Each line is one published result; the experiments were not run side by side.
Target: Tyrosine-protein kinase Fyn (FYN, Homo sapiens, UniProt P06241)

The inhibition of CCCCNc1ncc2c(-c3ccc(F)cc3)nn(C[C@H]3CC[C@H](N)CC3)c2n1 is reported as over 96% (target engagement in cells, inhibitor, chemoproteomics; 20 mM).
O=C1Nc2ccc(Cl)cc2C1=Cc1cc(Cl)c(O)c(Cl)c1 gave a remaining signal of 73% (cell-free assay; 0.5 µM).
CNCc1ccc(-c2cc(-c3nc(-c4ccc(S(=O)(=O)C(C)C)cc4)cnc3N)on2)cc1 has an inhibition of 9% (enzyme activity, inhibitor; 0.4 µM).
O=c1nc(-c2ccccn2)sc2ccccc12 has a remaining binding of 100% (binding, competition with immobilised ligand; 1 µM).
CC/C(=N\NC(=O)NCc1cccc(O)c1)c1ccc(O)c(C)c1O has an inhibition of 0.5% (enzyme activity, inhibitor; 0.1 µM).
COc1cc2ncnc(Nc3ccc(F)c(Cl)c3)c2cc1OCCCN1CCOCC1 has a remaining signal of 92.2% (cell-free assay; 0.5 µM).
Cn1cnc(Br)c1C1=CN(c2ncnc3[nH]cnc23)CCS1 has an inhibition of 44% (enzyme activity, inhibitor, radiometric; 2 µM).
For Cc1ccc(NC(=O)c2ccc(C)c(C(F)(F)F)c2)cc1C#Cc1nn(C2CCC(O)CC2)c2ncnc(N)c12 (centres unmarked), the remaining signal was 0% (cell-free assay; 10 µM).
For Cc1ccc(C(=O)NCc2ccsc2)cc1C#Cc1cn(C(C)C)c2ncnc(N)c12, the activity vs control was 3% (enzyme activity, inhibitor; 1 µM).
CCCOc1ccc(OC)c(F)c1C(=O)c1ccc(C(=O)N[C@@H]2CNC[C@H]2NC(=O)c2ccc3[nH]ncc3c2)cc1 gave a remaining activity of 69% (enzyme activity, inhibitor; 10 µM).
With CN([C@@H]1CCc2c(CC(=O)O)c3cc(S(C)(=O)=O)ccc3n2C1)S(=O)(=O)c1ccc(F)cc1 the remaining binding was 99% (cell-free assay, competition with immobilised ligand; 1 µM).
CNC(=O)c1cc(Oc2ccc(NC(=O)Nc3ccc(Cl)c(C(F)(F)F)c3)cc2)ccn1 gave an inhibition of -22% (enzyme activity, inhibitor; 0.3 µM).
COc1cccc(CNC(=O)c2nc3scc(COCc4ccc(C(=O)O)cc4)c3c(=O)[nH]2)c1 gave a remaining binding of 81.1% (cell-free assay, competition with immobilised ligand; 1 µM).
The activity vs control of O=C1c2ccccc2-c2n[nH]c3cccc1c23 is reported as 93.2% (enzyme activity, inhibitor; 0.5 µM).
With C=CC(=O)Nc1cc(Nc2nccc(Nc3cc(Cl)c(F)cc3C(C)(C)O)n2)c(OC)cc1N1CC[C@@H](N(C)C)C1 the inhibition was 23% (enzyme activity, inhibitor; 1 µM).
CCN(CC)CCNC(=O)c1c(C)[nH]c(/C=C2\C(=O)Nc3ccc(F)cc32)c1C gave an inhibition of 89% (enzyme activity, inhibitor; 10 µM).
The remaining binding of Cc1nc(Cc2cccc(C(F)(F)F)c2)sc1-c1ccc(C(N)=O)nc1 is reported as 100% (cell-free assay, competition with immobilised ligand; 1 µM).
Cc1cc(NC(=O)c2cccc3cc(-c4cccc5[nH]nc(N)c45)ccc23)ccc1F has an activity vs control of 88% (enzyme activity, inhibitor; 0.1 µM).
With COc1cc2ncnc(Nc3ccc(Oc4ccccc4)c(C)c3C)c2cc1OC the inhibition was 42% (enzyme activity, inhibitor; 1 µM).
For Cc1cc(NC(=O)c2cccc(S(F)(F)(F)(F)F)c2)cc(-n2ccn3nc(-c4cccnc4)cc23)c1, the remaining binding was 81.3% (cell-free assay, competition with immobilised ligand; 1 µM).
For COc1cccc2c(NCc3ccccc3)nc(-n3c(N)nc4ccccc43)nc12, the inhibition was -15.9% (target engagement in cells, inhibitor, chemoproteomics; 20 mM).
For COc1ccc2cc(OCC3(C(=O)O)CN(C(=O)c4ccc(F)cc4)C3)ccc2c1, the remaining binding was 100% (cell-free assay, competition with immobilised ligand; 1 µM).
COc1cc(OC)c(C=C2C(O)=Nc3ccccc32)c(OC)c1 has a remaining signal of 100% (cell-free assay, inhibitor; 0.5 µM).
For Cc1cnc(NC2CCOCC2)nc1-n1cnc(C(=O)NC(CN)c2cc(F)cc(Cl)c2)c1 (centres unmarked), the remaining activity was 100% (enzyme activity, inhibitor, radiometric; 1 µM).
CC(C)(C)c1nc(-c2cccc(NS(=O)(=O)c3c(F)cccc3F)c2F)c(-c2ccnc(N)n2)s1 gave a remaining activity of 36% (enzyme activity, inhibitor, radiometric; 1 µM).
With Cc1cc(-n2nc(Cc3cc(F)cc(C(F)(F)F)c3)nc2C)ccc1C(N)=O the remaining binding was 100% (cell-free assay, competition with immobilised ligand; 1 µM).
The inhibition of CNc1cccc2cc(C(=O)Nc3ccc(C(=O)O)cc3)c(=O)[nH]c12 is reported as 6.9% (enzyme activity, inhibitor; 10 µM).
For Cc1nc(C2CCN(C(=O)c3ccc(OC(F)(F)F)cc3N)CC2)c2ncc(N3CCN(C)CC3)cc2n1, the remaining binding was 96% (cell-free assay, competition with immobilised ligand; 1 µM).
CCN(CC)CCNC(=O)c1c(C)[nH]c(/C=C2\C(=O)Nc3ccc(Cl)cc32)c1C gave a remaining activity of 28.4% (enzyme activity, inhibitor; 0.5 µM).
CC(C)(O)[C@H]1CC[C@H](Nc2ccc3ncc(-c4cccc(C(F)(F)F)c4)n3n2)CC1 gave a remaining activity of 22.4% (enzyme activity, inhibitor; 1 µM).
For O=C1NC(=O)c2cc(Nc3ccc(F)cc3)c(Nc3ccc(F)cc3)cc21, the remaining signal was 99.4% (cell-free assay; 0.5 µM).
The remaining activity of O=C(Nc1cnn(-c2csc(C(=O)NC3COC3)c2)c1)Nc1ccccc1Cl is reported as 97.8% (enzyme activity, inhibitor; 5 µM).
